≈ marks a conversion by molar mass, not a printed value.
Columns and labels:
Assay type in all cases: functional
[1] = system: Staphylococcus aureus; assay: Bactericidal activity against methicillin-resistant Staphylococcus aureus ATCC 43300 preincubated 16 to 20 hrs followed by subculturing and measured after over night
Summary of the method: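 MBC determined by the CLSI broth microdilution method against MRSA ATCC 43300, with ATCC 43300 also serving as the QC strain. Pleuromutilin and tiamulin were reference drugs.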

[2] = system: Escherichia coli; assay: Bactericidal activity against Escherichia coli ATCC 25922 preincubated 16 to 20 hrs followed by subculturing and measured after over night
Summary of the method: (§1)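 MBC by CLSI broth microdilution on the same strain panel: S. aureus ATCC 43300, ATCC 29213, clinical isolates AD3 and 144, E. coli ATCC 25922; ATCC 43300 served as QC strain.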

[3] = system: Staphylococcus aureus; assay: Bactericidal activity against Staphylococcus aureus 144 preincubated 16 to 20 hrs followed by subculturing and measured after over night; summary of the method: as §1
[4] = system: Escherichia coli; assay: Antibacterial activity against Escherichia coli ATCC 25922 after 24 hrs by CLSI based broth micro dilution method
Summary of the method: (§2)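 CLSI broth microdilution MIC against S. aureus ATCC 43300 (MRSA), ATCC 29213, clinical isolates AD3 and 144 (Guangdong Province), and E. coli ATCC 25922; ATCC 43300 served as QC strain, with the CLSI quality control range as reference.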

[5] = Ratio of MBC for bactericidal activity against methicillin-resistant Staphylococcus aureus ATCC 43300 to MIC for antibacterial activity against methicillin-resistant Staphylococcus aureus ATCC 4330
[6] = system: Staphylococcus aureus; assay: Bactericidal activity against Staphylococcus aureus AD3 preincubated 16 to 20 hrs followed by subculturing and measured after over night; summary of the method: as §1
[7] = system: Staphylococcus aureus; assay: Bactericidal activity against Staphylococcus aureus ATCC 29213 preincubated 16 to 20 hrs followed by subculturing and measured after over night; summary of the method: as §1
[8] = system: Staphylococcus aureus; assay: Antibacterial activity against Staphylococcus aureus ATCC 29213 after 24 hrs by CLSI based broth micro dilution method
Summary of the method: (§3)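 Broth microdilution run per CLSI. MRSA ATCC 43300 served as the QC strain, with the CLSI QC range as reference. S. aureus AD3 and 144 are clinical isolates from Guangdong Province. Pleuromutilin and tiamulin were run as reference drugs.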

[9] = system: Staphylococcus aureus; assay: Antibacterial activity against Staphylococcus aureus AD3 after 24 hrs by CLSI based broth micro dilution method; summary of the method: as §2
[10] = system: Staphylococcus aureus; assay: Antibacterial activity against Staphylococcus aureus 144 after 24 hrs by CLSI based broth micro dilution method; summary of the method: as §3
[11] = system: Staphylococcus aureus; assay: Antibacterial activity against methicillin-resistant Staphylococcus aureus ATCC 43300 after 24 hrs by CLSI based broth micro dilution method; summary of the method: as §3

Row | SMILES | MBC [1] [µg/mL] | MBC [2] [µg/mL] | MBC [3] [µg/mL] | MIC [4] [µg/mL] | Ratio [5] | MBC [6] [µg/mL] | MBC [7] [µg/mL] | MIC [8] [µg/mL] | MIC [9] [µg/mL] | MIC [10] [µg/mL] | MIC [11] [µg/mL]
1 | C=C[C@]1(C)C[C@@H](OC(=O)CSc2ccccc2NC(=O)Cn2cc(CN3CCN(c4cccc(C)c4)CC3)nn2)[C@]2(C)[C@H](C)CC[C@]3(CCC(=O)[C@H]32)[C@@H](C)[C@@H]1O | 1 (≈ 1.28 µM) | > 32 | 8 (≈ 10.2 µM) | > 32 | 1 | 4 (≈ 5.11 µM) | 2 (≈ 2.55 µM) | 1 (≈ 1.28 µM) | 2 (≈ 2.55 µM) | 1 (≈ 1.28 µM) | 1 (≈ 1.28 µM)
2 | C=C[C@]1(C)C[C@@H](OC(=O)CSc2ccccc2NC(=O)Cn2cc(CN3CCOCC3)nn2)[C@]2(C)[C@H](C)CC[C@]3(CCC(=O)[C@H]32)[C@@H](C)[C@@H]1O | 1 (≈ 1.44 µM) | > 32 | 1 (≈ 1.44 µM) | > 32 | 1 | 2 (≈ 2.88 µM) | 0.5 (≈ 0.721 µM) | 0.5 (≈ 0.721 µM) | 1 (≈ 1.44 µM) | 1 (≈ 1.44 µM) | 0.5 (≈ 0.721 µM)
3 | C=C[C@]1(C)C[C@@H](OC(=O)CSc2ccccc2NC(=O)Cn2cc(CN3CCCC3)nn2)[C@]2(C)[C@H](C)CC[C@]3(CCC(=O)[C@H]32)[C@@H](C)[C@@H]1O | 0.5 (≈ 0.738 µM) | > 32 | 0.5 (≈ 0.738 µM) | > 32 | 1 | 0.5 (≈ 0.738 µM) | 4 (≈ 5.9 µM) | 0.25 (≈ 0.369 µM) | 0.25 (≈ 0.369 µM) | 0.25 (≈ 0.369 µM) | 0.25 (≈ 0.369 µM)
4 | C=C[C@]1(C)C[C@@H](OC(=O)CSc2ccccc2NC(=O)Cn2cc(CN3CCN(c4ccc(Cl)cc4)CC3)nn2)[C@]2(C)[C@H](C)CC[C@]3(CCC(=O)[C@H]32)[C@@H](C)[C@@H]1O | 1 (≈ 1.24 µM) | > 32 | 2 (≈ 2.49 µM) | > 32 | 1 | 4 (≈ 4.98 µM) | 4 (≈ 4.98 µM) | 1 (≈ 1.24 µM) | 2 (≈ 2.49 µM) | 2 (≈ 2.49 µM) | 0.5 (≈ 0.622 µM)
5 | C=C[C@]1(C)C[C@@H](OC(=O)CSc2ccccc2NC(=O)Cn2cc(CN3CCCCC3)nn2)[C@]2(C)[C@H](C)CC[C@]3(CCC(=O)[C@H]32)[C@@H](C)[C@@H]1O | 2 (≈ 2.89 µM) | > 32 | 1 (≈ 1.45 µM) | > 32 | 1 | 0.5 (≈ 0.723 µM) | 0.5 (≈ 0.723 µM) | 0.5 (≈ 0.723 µM) | 0.5 (≈ 0.723 µM) | 1 (≈ 1.45 µM) | 0.5 (≈ 0.723 µM)
6 | C=C[C@]1(C)C[C@@H](OC(=O)CSc2ccccc2NC(=O)Cn2cc(CN3CCN(c4cccc(F)c4)CC3)nn2)[C@]2(C)[C@H](C)CC[C@]3(CCC(=O)[C@H]32)[C@@H](C)[C@@H]1O | 2 (≈ 2.54 µM) | > 32 | 2 (≈ 2.54 µM) | > 32 | 1 | 1 (≈ 1.27 µM) | 0.5 (≈ 0.635 µM) | 0.5 (≈ 0.635 µM) | 0.5 (≈ 0.635 µM) | 1 (≈ 1.27 µM) | 1 (≈ 1.27 µM)
7 | C=C[C@]1(C)C[C@@H](OC(=O)CSc2ccccc2NC(=O)Cn2cc(CN3CCN(c4ccccc4F)CC3)nn2)[C@]2(C)[C@H](C)CC[C@]3(CCC(=O)[C@H]32)[C@@H](C)[C@@H]1O | 2 (≈ 2.54 µM) | > 32 | 1 (≈ 1.27 µM) | > 32 | 1 | 1 (≈ 1.27 µM) | 1 (≈ 1.27 µM) | 0.5 (≈ 0.635 µM) | 0.5 (≈ 0.635 µM) | 1 (≈ 1.27 µM) | 1 (≈ 1.27 µM)
8 | C=C[C@]1(C)C[C@@H](OC(=O)CSc2ccccc2NC(=O)Cn2cc(CN3CCN(c4ccccc4Cl)CC3)nn2)[C@]2(C)[C@H](C)CC[C@]3(CCC(=O)[C@H]32)[C@@H](C)[C@@H]1O | 2 (≈ 2.49 µM) | > 32 | 4 (≈ 4.98 µM) | > 32 | 1 | 2 (≈ 2.49 µM) | 2 (≈ 2.49 µM) | 1 (≈ 1.24 µM) | 2 (≈ 2.49 µM) | 2 (≈ 2.49 µM) | 1 (≈ 1.24 µM)
9 | C=C[C@]1(C)C[C@@H](OC(=O)CSc2ccccc2NC(=O)Cn2cc(CN3CCN(c4ccc(O)cc4)CC3)nn2)[C@]2(C)[C@H](C)CC[C@]3(CCC(=O)[C@H]32)[C@@H](C)[C@@H]1O | 4 (≈ 5.1 µM) | > 32 | 8 (≈ 10.2 µM) | > 32 | 1 | 4 (≈ 5.1 µM) | 4 (≈ 5.1 µM) | 2 (≈ 2.55 µM) | 2 (≈ 2.55 µM) | 2 (≈ 2.55 µM) | 2 (≈ 2.55 µM)
10 | C=C[C@]1(C)C[C@@H](OC(=O)CSc2ccccc2NC(=O)Cn2cc(CN3CCN(c4ccccc4C)CC3)nn2)[C@]2(C)[C@H](C)CC[C@]3(CCC(=O)[C@H]32)[C@@H](C)[C@@H]1O | 1 (≈ 1.28 µM) | > 32 | 4 (≈ 5.11 µM) | > 32 | 1 | 4 (≈ 5.11 µM) | 2 (≈ 2.55 µM) | 1 (≈ 1.28 µM) | 2 (≈ 2.55 µM) | 1 (≈ 1.28 µM) | 1 (≈ 1.28 µM)
